A selection: hits, their analogues and other compounds. The true share with any hit is near 2.5%.
NLRP3 yeast inh = inhibitors of NALP3 inflammasome in yeast | Yeast reconstituted NLRP3/ASC/caspase-1, beta-gal luminescence, 24 h | inhibition, % at 10 µM | actives 0.39% (n = 330,000);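 active = inhibition of 50% or more; inactive = inhibition below 50%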;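 note: plate controls were induced DMSO wells for no effect and uninduced yeast grown without galactose for full effect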
A1 inh = inhibitors of the anti-apoptotic protein A1, read as caspase activation; MEF A1-2A-BIM cells, Caspase-Glo 3/7 luminescence, 3 h; percent of clofoctol response, vehicle zero; caspase activation, % (test concentration not listed); actives 0.066% (n = 330,000);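 active = over half of replicate activation scores above 10%, or exactly half above 10 with the replicate mean above 10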
Tb MetRS inh = Trypanosoma brucei MetRS inhibition. purified T. brucei MetRS, ATP depletion, Kinase-Glo luminescence. inhibition, % at 11.9 µM. actives 0.4% (n = 360,000). AID 624268;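 active = inhibition above a per-plate cutoff of the control wells' mean inhibition plus 3 SD, cut at about 5.5% in these data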;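 note: 0% = DMSO wells median and 100% = median of wells with control inhibitor compound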
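Measured by: Kinase-Glo luciferase luminescence reporting remaining unconsumed ATP. Material: purified T. brucei MetRS enzyme. Doses: 11.9 µM compound single dose, 0.9% DMSO. Medium: HEPES buffer containing pyrophosphatase, BSA, spermine, DTT. Times: 15 min preincubation, 2 h reaction, all 25 °C. Reagent: methionine, ATP and bulk E. coli tRNA.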
NALP1 inh = NALP1 inhibition | S. cerevisiae NALP1/ASC/caspase-1 growth, X-gal OD620, 72 h | inhibition, % at 10 µM | actives 0.61% (n = 280,000) | AID 2071; in the data active = inhibition mostly above about 24%, no sharp cut-off; inactive = mostly below about 32%
MC4R barr agon = agonists of human melanocortin 4 receptor (MC4R) beta-arrestin; P32245; U2OS MC4R beta-arrestin complementation, luminescence; percent of melanotan II response, DMSO zero; activation, % at 8.9 µM; actives 0.98% (n = 360,000); AID 540308;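 active = activation above a per-plate cutoff, the mean activation of sample wells on that plate plus 3 SD, cut at about 8% in these data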
Target sequence (P32245 whole entry, looked up): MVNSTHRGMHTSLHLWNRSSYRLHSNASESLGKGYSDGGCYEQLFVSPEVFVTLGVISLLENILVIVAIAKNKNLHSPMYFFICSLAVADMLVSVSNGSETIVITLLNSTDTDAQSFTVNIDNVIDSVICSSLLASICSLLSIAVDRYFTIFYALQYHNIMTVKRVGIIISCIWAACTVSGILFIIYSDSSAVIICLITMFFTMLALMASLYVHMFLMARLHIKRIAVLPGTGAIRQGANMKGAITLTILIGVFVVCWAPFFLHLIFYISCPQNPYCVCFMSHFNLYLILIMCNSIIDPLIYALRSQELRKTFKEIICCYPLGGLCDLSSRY
MC4R antagonist = antagonists of human melanocortin 4 receptor (MC4R) | P32245 | MC4R-expressing cells, MTII-stimulated cAMP, LANCE TR-FRET | inhibition, % at 6.5 µM | actives 0.48% (n = 360,000);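 active = inhibition above its plate's cutoff, the mean of tested wells on that plate plus 3 SD, cut at about 29% in these data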;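 note: 0% = Melanotan II alone and 100% = Melanotan II plus saturating MCL0020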
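System: U2OS cells stably expressing human melanocortin 4 receptor (MC4R). Reagent: Melanotan II challenge after compound preincubation. Doses: 6.5 µM. Times: 30-min compound, 1-h challenge, 1-h detection, room temperature. Measured by: TR-FRET with Eu-cAMP and labeled anti-cAMP, 671 nm. Replicates: singlicate.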
Starred values were filed as active, the others as inactive; nt = no result shown.

SMILES | NLRP3 yeast inh | A1 inh | Tb MetRS inh | NALP1 inh | MC4R barr agon | MC4R antagonist
CCOC(=O)C(=O)NNc1ccc(Cl)cc1 | 27 | 0 | 0 | 50* | -2 | 14
COc1ccc(NC2CCCN(C(=O)c3ccc(C(C)=O)cc3)C2)cc1 (centres undefined) | 19 | 1 | 0 | 2 | -2 | 0
N#Cc1ccccc1Cn1cc(/C=C/[N+](=O)[O-])c2ccccc21 | 4 | 0 | 0 | 75* | -1 | 3
COc1ccc(C)c2sc(N(CCN(C)C)C(=O)/C=C/c3cccs3)nc12 | 30 | 0 | 0 | 22 | 29* | -2
CC(=O)n1c2c(c3ccccc31)OC(N)=C(C#N)C2c1ccc(C(C)C)cc1 (centres undefined) | 14 | 0 | 0 | 34* | -1 | -2
CC(=O)NC(Cc1c[nH]c2ccccc12)C(=O)N1CCN(S(=O)(=O)c2ccccc2)CC1 (centres undefined) | 4 | 1 | 0 | nt | -3 | 1
CCOc1ccc(CNC(=O)CCCN2C(=O)C(c3ccccc3)Oc3cccnc32)cc1 (centres undefined) | 4 | 1 | 0 | 2 | 9.1* | 3
CN(C)CCN(C(=O)c1ccc2c(c1)CCCC2)c1nc2c(F)cccc2s1 | 16 | -1 | 0 | 42* | -1 | 6
COc1ccc(NC(=O)Cn2cnc3c(cnn3C(C)(C)C)c2=O)cc1OC | -7 | 0 | 1 | 31* | -2 | 18
CC(=O)Nc1ccc(/C(C)=N/NC(=O)c2ccc(COc3ccccc3Cl)o2)cc1 | 0 | 0 | 0 | nt | 0 | 13
O=C(COC(=O)c1ccc(Br)cc1)NCc1ccccc1 | 10 | 1 | 1 | 35 | -1 | 7
CCN(CC)c1ccc(NC(=O)CSc2nc(C3CC3)nc3ccccc23)cc1C | 18 | 0 | -1 | 8 | 8.9* | -16
CC(C)C(=O)Nc1nnc(-c2ccccc2)o1 | 17 | 0 | 0 | 1 | 1 | -1
COc1ccc(C(CNC(=O)c2cccc(NC(=O)c3cccs3)c2)N2CCCC2)cc1 (centres undefined) | 4 | -1 | 0 | nt | -2 | -6
CN1CCN(c2ccc(NC(=O)c3ccc(-c4ccc(Cl)cc4)o3)cc2)CC1 | 26 | 0 | 0 | 31 | 10* | 1
C[C@@H]1CC[C@]2(C(=O)O[C@@H]3O[C@H](CO)[C@@H](O)[C@H](O)[C@H]3O)CC[C@]3(C)C(=CCC4[C@@]5(C)CC[C@H](O[C@@H]6OC[C@H](O)[C@H](O[C@@H]7O[C@H](CO)[C@@H](O)[C@H](O)[C@H]7O)[C@H]6O)C(C)(C)C5CC[C@]43C)C2[C@]1(C)O (some centres undefined) | 14 | 0 | 0 | nt | -1 | -1
CC(=O)c1ccc(S(=O)(=O)N2CCN(C(=O)CCC3CCCC3)CC2)cc1 | 19 | nt | 0 | nt | 0 | -2
CC(C)Oc1cccc(C(=O)C2CCCN(S(C)(=O)=O)C2)c1 (centres undefined) | 5 | 2 | 0 | 10 | 1 | 29*
COc1ccc(N2CCN(C(=O)CN3C(=O)NC4(CCCCC4C)C3=O)CC2)cc1 (centres undefined) | 13 | 0 | 0 | nt | 1 | 9
O=[N+]([O-])c1ccc(C2CN=C(Nc3ccccc3)S2)cc1 (centres undefined) | 26 | 1 | 1 | 2 | 0 | 9
Oc1ccc(/C=N/N=C/c2ccc(O)c(O)c2)cc1O | 23 | -2 | 0 | -23 | -1 | -1
[O-][n+]1ccc(CC(O)(C(F)(F)F)C(F)(F)F)cc1 | nt | nt | 0 | nt | 1 | 5
CCCCNS(=O)(=O)c1ccc2nc(SCC(=O)c3ccccc3OC)[nH]c2c1 | 3 | -1 | 13* | -21 | -3 | 14
Nc1c2c(nc3ccc(Br)cc13)N(Cc1ccccc1)CC2 | 16 | 1 | 0 | 56* | -2 | 17
O=C(CCl)N(c1ccccc1)C1CCCCC1 | -15 | 1 | -1 | -4 | 9.1* | 3
SMILES | NLRP3 yeast inh | A1 inh | Tb MetRS inh | NALP1 inh | MC4R barr agon | MC4R antagonist
O=C(CNC(=O)c1ccc(Cl)cc1Cl)OCC(=O)N1CCCC1 | 3 | -1 | 0 | nt | -1 | 22
COc1ccc(OCC(O)Cn2c(Br)nc3c2c(=O)[nH]c(=O)n3C)cc1 (centres undefined) | -17 | -1 | 0 | 29 | -2 | -8
CC(=O)c1cccc(NC(=S)NC(=O)c2ccc(C)cc2Cl)c1 | 9 | 0 | 0 | 37* | -2 | 0
Cc1ccc(Cn2c(SCC(=O)Nc3cc(C)on3)nc3ccccc3c2=O)cc1 | -9 | -1 | 0 | -6 | 8.8* | -8
COc1cccc(CSc2nc3ccccc3[nH]2)c1 | 13 | -8 | 0 | 38 | -1 | 4
N#Cc1ccccc1OCC(=O)NCc1ccccc1CN1CCCC1 | 11 | 0 | 0 | nt | 1 | 1
COc1ccc(Cl)c(-c2cc(C(=O)NCc3ccc(C(F)(F)F)cc3)[nH]n2)c1 | nt | nt | 0 | nt | 9.5* | -3
N#Cc1ccc(Nc2nc(-c3ccc(O)cc3O)cs2)cc1C(F)(F)F | 15 | -1 | 3 | nt | 20* | 13
CCN(CC)c1ccc(N=Cc2ccc([N+](=O)[O-])o2)cc1 | 22 | 1 | 0 | 76* | -1 | -5
O=C(NCC1CC1)c1ccc2c(c1)S(=O)(=O)c1cc(Cl)ccc1C2=O | 23 | 0 | 0 | nt | 0 | -34
C=CCNCC(=O)N1N=C(c2ccc3ccccc3c2)CC1c1ccc(OC)cc1 (centres undefined) | 17 | 1 | 0 | 29 | 8.9* | -4
Cc1cc(C)c2sc(N(CCN(C)C)C(=O)c3c(F)cccc3F)nc2c1 | 11 | 1 | 0 | -4 | 0 | 8
OCC1(CC2CCCCO2)CCN(C/C=C/c2ccccc2)CC1 (centres undefined) | 11 | 0 | 1 | 39* | -3 | 3
CN(C)c1ccc(NS(=O)(=O)c2ccc(-c3csnn3)cc2)cc1 | 20 | 1 | 0 | 43* | 0 | 8
Cc1[nH]n(-c2ccccc2)c(=O)c1C(c1cccc([N+](=O)[O-])c1)c1c(C)[nH]n(-c2ccccc2)c1=O | -33 | 1 | -1 | 5 | -1 | 15
C=CCN1C(=O)c2oc3ccccc3c(=O)c2C1c1ccc(O)c(OC)c1 (centres undefined) | 6 | 0 | 0 | 38* | -1 | -9
OC(COc1ccc(OCc2ccccc2)cc1)CN1CCOCC1 (centres undefined) | 22 | -1 | 1 | 39* | 1 | 20
O=C(NC1CCCCC1)C(=O)c1c[nH]c2ccccc12 | 37 | -3 | 0 | 4 | -2 | -1
COc1ccc(C(C)=O)cc1COC(=O)c1ccc2c(c1)OCO2 | 15 | 1 | 0 | 28 | -1 | -8
O=C(O)c1cc(S(=O)(=O)N2CCCCC2)ccc1N1CCCC1 | 18 | 0 | 0 | nt | -3 | 12
O=S(=O)(NCCN1CCOCC1)c1ccc(Cl)c(Cl)c1 | 2 | 0 | -1 | 18 | -3 | -5

Compound activity (PubChem BioAssay)
